Tested on: MS2 coat protein
Assay: apparent Kd, MS2 coat protein; higher = weaker binding; RNA-MaP array; FMN 200 µM where present
Summary of the method: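 Stalled E. coli RNA polymerase transcribed each design on Illumina sequencing-chip clusters. The clusters were titrated with SNAP-549-labelled MS2 coat protein, starting at 0.7 or 1.5 nM and doubling up to 3 µM, first without ligand and then with constant ligand, in 100 mM Tris-HCl pH 7.5, 80 mM KCl, 4 mM MgCl2, BSA, DTT, yeast tRNA and Tween-20. Green signal was normalised to red-channel RNA signal and to the control-cluster median Fmax. The apparent Kd is the median of filtered binding-curve fits made for each cluster.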

[1] = designed as: OFF switch for flavin mononucleotide, no ligand
[2] = ligand present: flavin mononucleotide, designed as: OFF switch for flavin mononucleotide
[3] = designed as: ON switch for flavin mononucleotide, no ligand
[4] = ligand present: flavin mononucleotide, designed as: ON switch for flavin mononucleotide

| Sequence | apparent Kd [1] | apparent Kd [2] | apparent Kd [3] | apparent Kd [4] |
| --- | --- | --- | --- | --- |
| AAUUUACAGGGAGGAUAUACAUGAGGAUCACCCAUGUAAUCAUAUGAUAUUUUUUUUGUAUGAGUGUAGAAGGCCCAAAUAACA | 9.27 nM | 11.4 nM | – | – |
| UAUGUUGUUGUGAGGAUAUACUUAGUUUGACCGUAGUAGAAGGCACAUGAGGAUCACCCAUGUAGAUGUUUGGU | 15.8 nM | 29.5 nM | – | – |
| AAAAAAAAAAGGCAGGAUAUCCAAAAAAAAACAUGAGGAUCACCCAUGUAAAAAAAAAAAAAAUGGGAGAAGGGCCAAAAAAAAAA | – | – | 39.2 nM | 14.3 nM |
| AAAUUUAACGAAGGAUAUGGUUACAUGAGGAUCACCCAUGUAUAUUUUGUGAUCUUGUUUAAGUUCCAGAAGGUCGUAUACAUA | 74.1 nM | 294 nM | – | – |
| AAACAUGUCCGAGGAUAUCUGGAAACAUUUCCAAGAGAAGGCGGACAUGAGGAUCACCCAUGUCUCUCCUCAUCAAAUCCGAGU | 9.24 nM | 89.3 nM | – | – |
| CGGCGCUGUCGAGAGGAUAUGCGGUGAUGGACAUGAGGAUCACCCAUGUUAGCGAUAGCAUCACGGUAGAAGGCUCCACAGCCGU | – | – | 31.8 nM | 13 nM |
| GCGUUCUUGUAGAAGGUACAUACAAUAUCUUUUUAACACAUGACACAUGAGGAUCACCCAUGUUGUAAGGAUAUACAUGAACGC | – | – | 6.8 nM | 6.91 nM |
| CUGUCCCAAGGAUAUACAUCAGUCCCAGGGUGCCGCAUAAGACAUGAGGAUCACCCAUGUAGAAGGUGGAGACC | 96.7 nM | 92.6 nM | – | – |
| CACUGCAAUGUAGGAUAUCGACUGGAUAACAGUCGAGAAGGACAUGAGGAUCACCCAUGUACUAUGAGUGAAUAAUAAGCAGUG | 89 nM | 950 nM | – | – |
| GGUGCGUUUGUGAGGAUAUGCUGGUCCUUGGAUCAGCAGAAGGCACAUGAGGAUCACCCAUGUGGUGUCGUCCC | 348 nM | 44.7 nM | – | – |
| GGGUACAUCGGAGGAUAUCAUGUAAAUACAUGAGGAUCACCCAUGUCGAUGGAGACAUCGGAAAUUGAGAAGGCCGAUGUACCG | – | – | 16.9 nM | 4.87 nM |
| CGCUGGACUGAGAAGGCCAUGUGGGACGCGAACAGUGAUGUUAGGGCAUGGAGGAUAUCAGACAUGAGGAUCACCCAUGUAACC | – | – | 392 nM | 38 nM |
| AAAUAAACUACCAAGAUAUCCUCACAUGAGGAUCACCCAUGUCAGGAUAUUUGUCCUAAAAGGACAGAGAAGGGACGUGGUAGA | 6.24 nM | 14.8 nM | – | – |
| UAAUAAUAGCAAGGAUAUGGUUAUUAUAAUAUACCAGAAGGUGCACAUGAGGAUCACCCAUGUUUUAUAAUUUGUAAUUUAAAU | 30.7 nM | 27.3 nM | – | – |
| GAAAGGUCAGGAUAUACGUUAUGCUAGUGCUCGUACUAUAAGUAGAAGGGACAUGAGGAUCACCCAUGUGAUAA | 54.8 nM | 79.4 nM | – | – |
| CGGGCGCGAGUAGGAUAUGUAUAUUUGCCGGGUCCGUGAUCACAUGAGGAUCACCCAUGUGGUAAGCAGAAGGAUUCGGUCCGA | 6.04 nM | 7.8 nM | – | – |
| CAGACCGGCAUAGGAUAUGUCGACAUGAGGAUCACCCAUGUAAGCCUUGUCUGGUCCGGUGUGUGACAGAAGGAUGUCGGCCAU | 37.7 nM | 26.4 nM | – | – |
| UUCUUUCCUCAUGUACAUGAGGAACAUGAGGAUCACCCAUGUAGAAGGAUUUCCAUUAAAUUAAAAUAGGAUAUACAUAUAUUU | 18.6 nM | 16.7 nM | – | – |
| UUUUAGCAAGGAUAUACAUUUUUUUUAUUAUCCUCAUUAUUACAUGAGGAUCACCCAUGUAGAAGGUGCAUUUU | 75.9 nM | 81.5 nM | – | – |
| GCACUGGCAGGAUAUACAUGAGGAUCACCCAUGUGAUCCCUUAAGUACAAAAGUACAAGUAGAAGGGCCUGUGC | 771 nM | 188 nM | – | – |
| GCAAAUUAGUGAGGAUAUACAUAAUUUAUUUCUGUAGAAGGCACAAACCUCAAGACAUGAGGAUCACCCAUGUGGUAUUUAAGC | 155 nM | 415 nM | – | – |
| ACAUUGCGAGGAUAUACAUGAGGAUCACCCAUGUGGUAGUAGAUACGGUAGGGCUAGUGUAGAAGGUGUCAUGG | 137 nM | 131 nM | – | – |
| CUUUUGUGAGGAUAUUAGUAGUAAAUAAAUAAAAUUACUACUGAGAAGGCACAUGAGGAUCACCCAUGUUUCUC | 32.4 nM | 284 nM | – | – |
| GGCGGACAUGAGGAUCACCCAUGUAAGGAUAUUAGGCGAUCGUCGAAAGACGAUAGCCUGAGAAGGUACGCGCC | 14.7 nM | 17.2 nM | – | – |

| Sequence | apparent Kd [1] | apparent Kd [2] | apparent Kd [3] | apparent Kd [4] |
| --- | --- | --- | --- | --- |
| GGGUACAUCGGAGGAUAUCAUGUAAAUACAUGAGGAUCACCCAUGUCGAUGGAGACAUUGGAGAUUGAGAAGGCCGAUGUACCG | – | – | 156 nM | 219 nM |
| ACCGUAUGAACAUGAGGAUCACCCAUGUAUUCGAAAAGGAAUGAGGAUAUCGAUAGCAAAGCUAUCGAGAAGGCAUGGGACGGU | – | – | 255 nM | 60.4 nM |
| AUCAGCUCGUCAGGAUAUGCAUCACUGCUUCGGCAGUGUGGUAAGAUCACAUGAGGAUCACCCAUGUAGAAGGGACGAGCUGAU | 9.83 nM | 69.4 nM | – | – |
| AUAUAGUCAGGAUAUCGAAGUGAGUGUUGGUUUGUAAGGUACGAGAAGGGACAUGAGGAUCACCCAUGUAGGAA | 40.3 nM | 38.8 nM | – | – |
| AAUUAUUAUUGAGGAUAUCGUAUUGAAACAAUACGAGAAGGCGGAAUAAACAUGAGGAUCACCCAUGUGAGCCUGAUGCUUGUG | 17 nM | 18.7 nM | – | – |
| AAAAAACAUGAGGAUCACCCAUGUGAGGAUAUGCUAAAAAAAUCCGCAUGAAAAAAUAGCAGAAGGCACAUAAA | 32.9 nM | 106 nM | – | – |
| UUUUCCAAUCAAGGAUAUGUAUUAAAGAUUUGAAAACAUGAGGAUCACCCAUGUAUAUGGUGGGAACAGAAGGUGAAUAAGUAA | 221 nM | 231 nM | – | – |
| CUUUCCAGGUAGAAGGGAUUACUACAUGAGGAUCACCCAUGUCGAUUGAUCAGGAUAUGCCUGUCACGACGCGUGAUGCUAGAG | – | – | 322 nM | 66.3 nM |
| UUUUUAUAAGAGAAGGAGGACUUCAUGAGGAUCACCCAUGUGUUAGUACUUAGGAUAUUUAAUAACAUGAGGAUCACCCAUGUC | – | – | 49.4 nM | 49.2 nM |
| UCUUUACAUGAGGAUCACCCAUGUGAGGAUAUGGAUUCGCUGGCCGUAGCCAGUGGAUCCAGAAGGCGCGUGAU | 74.7 nM | 64.9 nM | – | – |
| AGAAACUACGAGAAGGACAUGUGGUCAAAACGAAACAUGAGGAUCACCCAUGUAGGAUAUCGUAGUUUCAGGAUCGUGAGAUCA | 265 nM | 429 nM | – | – |
| CAGGAUAGAGGAUAUACAUAGAUACAGAUUCAUGUGGUCCUACAUGAGGAUCACCCAUGUAGAAGGCUAUCCUG | 166 nM | 30 nM | – | – |
| UUGAAUUUAAACAUGAGGAUCACCCAUGUGUCAUAGUUGACAUAGGAUAUGCUUAUACUUUGAAAGCAGAAGGAUGACGAUACU | – | – | 41.3 nM | 10.1 nM |
| AAACACGGACAUGAGGAUCACCCAUGUGGCGAAAGCCUAACUAGAAGGCAGUAUGCAAAGCAUUCUGAGGAUAUGGGUUCCGUG | – | – | 188 nM | 18.1 nM |
| AAGGAGUGAGGAUAUGCGCGGGCACGCUCUAAAUAAGAAAGACAUGAGGAUCACCCAUGUAGAAGGCACAAUAA | 19.9 nM | 32.5 nM | – | – |
| CAGUACUGAGGAUAUACAUGAGGAUCACCCAUGUGUUCCUGCUAGGAAACUAGCAAAAGUAGAAGGCAGUACUG | 25.2 nM | 532 nM | – | – |
| AAAAAAAAAACGCAGGAUAUCCAAAAAAAAACAUGAGGAUCACCCAUGUAAAAAAAAAAAAAAUGGGAGAAGGGUGAAAAAAAAAA | – | – | 114 nM | 51 nM |
| CCUCGUUGGGAGGAUAUCCUUUUGGUUGGAGGAGGAGAAGGCUCGACAUGAGGAUCACCCAUGUGGGAUUUCCC | 62.4 nM | 194 nM | – | – |
| CAUUUCAUGUCAGGAUAUCCGCGCAGCUUCACGCACGAUAUAAGGGAGCUUGGAGAAGGGACAUGAGGAUCACCCAUGUGCCUC | 10.9 nM | 26 nM | – | – |
| GUGUACAGAGGAUAUACUGGAGCAUGGAAACAUGCAACCUCACAUGAGGAUCACCCAUGUAGAAGGCUGUACAC | 334 nM | 28.2 nM | – | – |
| CCGAUGGUAUACUAGGAUAUGGGCGCCCUUACAUGAGGAUCACCCAUGUUUACACAAAUCCGCGGCCAGAAGGAGUUCAUGGGAG | – | – | 184 nM | 133 nM |
| GUAGCUAUCGGAGGAUAUUCAUACCGGAAACGGACAUGAGGAUCACCCAUGUGGCGAAAGCCAUGGGAGAAGGCCGAUAGCUAC | – | – | 606 nM | 131 nM |
| AAAUAAACUAGCAUAAUAACCUCACAUGAGGAUCACCCAUGUAAGGAUAUCUGUCCUAAAAGGACAGAGAAGGUACGUGCUAGG | 4.72 nM | 4.88 nM | – | – |
| AAGGCCUAUUCCAGGACUAUCGUACUAGAAGGGUGACUUGACAUGAGGAUCACCCAUGUACGAGCACAGGAUAUAGAUGAAAGG | – | – | 42.7 nM | 20.2 nM |

From the EternaBench riboswitch data
